Compound activity: PubChem BioAssay, several laboratories
PKA-R2B act = activators of human PKA-R2B complex. actives 0.079% (n = 340,000). P22694+P31323. PKA-R2B holoenzyme dissociation, Cy5-IP20 fluorescence polarization; R2B truncated from residue 108, S112A mutant; 0% DMSO only, 100% 113 µM cGMP. AID 504700. activation, % at 11.4 µM;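 active = activation above a cutoff set at the mean over all compounds plus 3 SD, cut at about 18% in these data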;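 note: higher means more holoenzyme dissociation and a rise in polarization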
S100A4 inh HTS = S100A4-myosin IIA interaction inhibition. S100A4/TAMRA-MyoIIA peptide fluorescence polarization. actives 0.14% (n = 360,000). inhibition, % at 10.7 µM;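 active = mean inhibition of at least 70% across replicates, with every replicate also reaching that level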
Target sequence (P26447 whole entry, looked up): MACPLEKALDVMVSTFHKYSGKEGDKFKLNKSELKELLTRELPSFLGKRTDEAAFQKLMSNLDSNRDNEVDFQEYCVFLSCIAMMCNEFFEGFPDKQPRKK
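Test system: S100A4 monomer protein; Medium: HEPES pH 7.2 with CaCl2, KCl, NaCl, DTT, Triton; Probe or stimulus: TAMRA-labelled myosin IIA heavy-chain peptide probe, 5 nM; Doses: one dose per compound; Times: polarization read 5 min after assay mix addition, stable 5–60 min; Benchmarks: neutral control DMSO, positive control TFP.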
PKA-R1A act = activators of PKA-R1A complex | activation, % at 11.4 µM | P00514+P68181 | PKA-R1A dissociation, Cy5-IP20 fluorescence polarization; scaled: DMSO 0%, 113 µM cGMP 100% | actives 0.083% (n = 340,000);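 active = percent activation above the mean of all tested compounds plus 3 SD, cut at about 19% in these data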;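 note: higher means more PKAc released from R1A so a rise in polarization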
SIRT5 inh = sirtuin-5 (human) deacylase inhibition; inhibition, % at 15 µM; actives 1.1% (n = 330,000); Purified SirT5, succinyl-peptide AMC, trypsin-coupled fluorescence; in the data active = inhibition above about 15%
Target sequence (Q9NXA8 whole entry, looked up): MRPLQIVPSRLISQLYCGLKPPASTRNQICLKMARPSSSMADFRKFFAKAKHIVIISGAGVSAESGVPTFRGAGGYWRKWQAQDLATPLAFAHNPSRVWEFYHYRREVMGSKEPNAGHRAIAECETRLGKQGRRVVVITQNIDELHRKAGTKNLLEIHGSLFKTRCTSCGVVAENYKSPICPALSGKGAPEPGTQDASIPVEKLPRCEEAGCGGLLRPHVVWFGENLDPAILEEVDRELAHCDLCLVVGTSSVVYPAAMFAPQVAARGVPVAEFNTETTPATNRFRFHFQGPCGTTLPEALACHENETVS
CRFBP-R2 block = antagonists of CRF-binding protein/CRF-R2 receptor complex; HEK293 CRF-R2/CRF-BP, CRF-induced calcium fluorescence; inhibition, % at 11.8 µM; actives 0.59% (n = 350,000); AID 588475;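 active = inhibition of the ligand-induced calcium signal above about 50% at the single tested concentration, limit read from the data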
The depositor's hits bear a star; · = no result given; + = active, no number. The list is not random: actives were taken first. Their share in the collection is about 1.5%.

SMILES | PKA-R2B act | S100A4 inh HTS | PKA-R1A act | SIRT5 inh | CRFBP-R2 block
COc1ccc(NC(=O)N2CC3(C2)CN(CC2CC2)[C@@H](CO)c2c3c3ccc(OC)cc3n2C)cc1 | · | 3 | · | 0 | ·
C[C@@H]1CN([C@H](C)CO)C(=O)c2cccc(NC(=O)Nc3ccc4c(c3)OCO4)c2O[C@H]1CN(C)Cc1ccccc1 | · | 6 | · | 11 | ·
O=C(Nc1ccc(S(=O)(=O)N2CCCCC2)cc1)C1CC(=O)N(Cc2ccccc2)C1 (stereo not drawn) | 1 | + | 3 | -1 | -2
COc1ccccc1NC(=O)N[C@H]1CC[C@H](CCNC(=O)c2ccc3c(c2)OCO3)O[C@@H]1CO | · | 3 | · | 19* | ·
COc1ccc(OC)c(NC(=O)CSc2nnc(CNC(=O)c3ccco3)o2)c1 | 3 | · | -4 | · | 7
COc1ccccc1N1CCN(C(c2ccccc2Cl)c2nnnn2C(C)(C)C)CC1 (stereo not drawn) | -7 | · | 1 | · | 5
CCCN1[C@H](CO)[C@H](c2ccc(C3=CCCCC3)cc2)[C@@H]1CNS(C)(=O)=O | · | 80* | · | -4 | ·
COc1ncnc2c1ncn2CCCN1CCN(c2ccccn2)CC1 | -1 | 3 | -1 | 28* | 5
C[C@H]1CN([C@@H](C)CO)C(=O)c2cc(-c3cccnc3)cnc2O[C@H]1CN(C)C(=O)C1CCOCC1 | · | -15 | · | -3 | ·
COC(=O)c1sccc1NS(=O)(=O)c1ccccc1 | -7 | 1 | -8 | 2 | 118*
CCN1[C@@H]2c3ccc(-c4cccc(F)c4)c(=O)n3C[C@H]1[C@H](CO)[C@H]2C(=O)NCC1CC1 | · | 4 | · | -3 | ·
COCC#Cc1cnc2c(c1)C(=O)N([C@H](C)CO)C[C@@H](C)[C@H](CN(C)S(C)(=O)=O)O2 | · | 17 | · | -1 | ·
COc1ccc(S(=O)(=O)N(C)C[C@@H]2Oc3cc(C#CC4CCCC4)ccc3S(=O)(=O)N([C@@H](C)CO)C[C@H]2C)cc1 | · | -5 | · | 16* | ·
CCOc1ccc(/C=C/C(=O)OCC(=O)Nc2cccc(S(=O)(=O)N3CCCC3)c2)cc1 | 7 | -13 | -9 | 3 | 1
O=C(COC(=O)C1(c2ccc(F)cc2)CCCC1)NCc1ccc2c(c1)OCO2 | -8 | -2 | -3 | 1 | 62*
C/C(Cc1ccccc1)=N\NC(=O)c1ccc(F)cc1 | 5 | -1 | -11 | 0 | -3
C[C@H](CO)N1C[C@H](C)[C@H](CN(C)S(C)(=O)=O)Oc2c(NS(=O)(=O)c3ccc(Cl)cc3)cccc2C1=O | · | -19 | · | 1 | ·
CO[C@@H]1CN(C)C(=O)c2ccc(NS(=O)(=O)c3cccc(C)c3)cc2OC[C@@H](C)N(Cc2cc(F)ccc2F)C[C@H]1C | · | 4 | · | · | ·
Cc1cc(C)cc(Nc2c(F)c(F)c(F)c(F)c2C(=O)O)c1 | · | -1 | · | 1 | 52*
O=S(=O)(NCC[C@@H]1CC[C@@H](NS(=O)(=O)c2cccc(F)c2)[C@H](CO)O1)c1cccc(F)c1 | · | -25 | · | 3 | ·
S=C(NCCc1ccccc1)N1CCC2CC1c1c(Cl)cccc12 (stereo not drawn) | 4 | 3 | 4 | 1 | 51*
OC[C@H]1[C@H](c2ccc(-c3ccccc3)cc2)[C@@H]2CN(CCC(F)(F)F)CCCCN12 | · | -9 | · | 27* | ·
Cc1ccc(C2(C)CC(C)(C)N(C(=O)CSc3nnc(C)s3)c3ccccc32)cc1 (stereo not drawn) | -6 | · | -11 | · | 115*
C[C@@H]1CN([C@H](C)CO)S(=O)(=O)c2ccc(C#Cc3ccccc3)cc2O[C@H]1CN(C)C(=O)C1CC1 | · | 10 | · | 16* | ·
COc1ccc(S(=O)(=O)N2CCOC2CNC(=O)C(=O)NCCc2ccccc2)cc1C (stereo not drawn) | -5 | 3 | 2 | -1 | 140*
